What all share (assay type): functional, tissue-based
One experiment addresses T1, B2 bradykinin receptor (Cavia porcellus, UniProt O70526).
T1 sequence (O70526 whole entry): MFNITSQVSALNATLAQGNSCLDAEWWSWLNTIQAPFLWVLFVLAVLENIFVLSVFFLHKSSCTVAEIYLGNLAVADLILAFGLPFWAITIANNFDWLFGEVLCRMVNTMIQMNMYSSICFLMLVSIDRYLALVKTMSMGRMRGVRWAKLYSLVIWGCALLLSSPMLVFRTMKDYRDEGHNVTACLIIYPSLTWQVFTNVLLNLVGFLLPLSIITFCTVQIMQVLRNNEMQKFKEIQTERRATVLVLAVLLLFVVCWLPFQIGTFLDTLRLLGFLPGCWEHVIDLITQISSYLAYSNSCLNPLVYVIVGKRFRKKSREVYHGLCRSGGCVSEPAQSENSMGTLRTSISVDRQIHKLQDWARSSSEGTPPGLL
In words: (§1) Antagonistic activity against Bradykinin receptor B2 of guinea pig ileum longitudinal smooth muscle. Conditions: for Kb: read-out: pA2 (converted). The method in brief:
(§2)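 Guinea pig ileum longitudinal muscle-myenteric plexus strips in oxygenated (95% O2/5% CO2) Krebs with indomethacin, guanethidine (3 μM each), chlorpheniramine, atropine (1 μM each). Cumulative BK curves with thiorphan, bestatin, captopril (1 μM each); antagonist given 15 min before repeat curve at 1–10 μM. Contraction read-out; pA2 (dose ratio 2), mean ± SE of 4–15 experiments.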

The next experiment concerns the target T2, B1 bradykinin receptor (Rattus norvegicus, UniProt P97583).
T2 sequence (P97583 whole entry): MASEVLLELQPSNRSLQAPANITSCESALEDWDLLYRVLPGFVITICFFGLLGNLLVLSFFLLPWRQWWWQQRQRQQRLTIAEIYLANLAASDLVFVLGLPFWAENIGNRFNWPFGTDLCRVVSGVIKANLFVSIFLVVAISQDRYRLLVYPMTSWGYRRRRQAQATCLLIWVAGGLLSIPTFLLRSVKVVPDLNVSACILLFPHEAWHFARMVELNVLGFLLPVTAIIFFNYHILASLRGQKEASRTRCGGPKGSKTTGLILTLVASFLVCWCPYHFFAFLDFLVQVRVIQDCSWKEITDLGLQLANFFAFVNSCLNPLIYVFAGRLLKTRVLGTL
In words: Antagonistic activity against Bradykinin receptor B1 of rat ileum longitudinal smooth muscle. Conditions: for Kb: read-out: pA2 (converted). An outline of the steps: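 Rat ileum longitudinal muscle-myenteric plexus strips in oxygenated (95% O2/5% CO2) Krebs with indomethacin, guanethidine (3 μM each), chlorpheniramine, atropine (1 μM each). Cumulative desArg9-BK curves with thiorphan, bestatin, captopril (1 μM each); antagonist given 15 min before repeat curve at 1–10 μM. Contraction read-out; pA2 (dose ratio 2), mean ± SE of 4–15 experiments.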

Experiment [1] deals with T3, B2 bradykinin receptor (Cavia porcellus) (UniProt O70526).
T3 sequence (whole entry): T1 sequence (O70526 whole entry)
The description is as §1. An outline of the steps: as §2

Active and inactive are the calls of the source. The rule behind the calls is not given here. Where a SMILES comes first, the peptide text is derived from it. [ ]: non-standard residue; d: D form. Oic = O=C(O)[C@@H]1C[C@@H]2CCCC[C@@H]2N1; d2Nal = N[C@H](Cc1ccc2ccccc2c1)C(=O)O; Hyp = O=C(O)[C@@H]1C[C@@H](O)CN1; dTic = O=C(O)[C@H]1Cc2ccccc2CN1; 2Thi = N[C@@H](Cc1cccs1)C(=O)O Bounds are passed on as bounds.

As for `NC(N)=NCCC[C@@H](N)C(=O)N[C@@H](CCCN=C(N)N)C(=O)N1CCC[C@H]1C(=O)N1C[C@H](O)C[C@H]1C(=O)NCC(=O)N[C@H](C(=O)N[C@@H](CO)C(=O)N[C@@H](C(=O)N1[C@H](C(=O)N[C@@H](CCCN=C(N)N)C(=O)O)C[C@@H]2CCCC[C@@H]21)C1Cc2ccccc2C1)C1Cc2ccccc2C1`, the Kb at B2 bradykinin receptor was 6.31 nM; on B1 bradykinin receptor, 20 nM.

With `NC(N)=NCCC[C@@H](N)C(=O)N[C@@H](CCCN=C(N)N)C(=O)NCC(=O)NC1(C(=O)NCC(=O)N[C@@H](CO)C(=O)N2Cc3ccccc3C[C@@H]2C(=O)N2[C@H](C(=O)O)C[C@@H]3CCCC[C@@H]32)CCCCCC1`, the pA2 entry in experiment [1] was “inactive”. Besides, the Kb on B1 bradykinin receptor is 6310 nM.

As for `CC[C@H](C)[C@H](NC(=O)[C@@H](Cc1ccc2ccccc2c1)NC(=O)[C@H](CO)NC(=O)[C@H](Cc1ccccc1)NC(=O)CNC(=O)[C@@H]1CCCN1C(=O)[C@@H]1CCCN1C(=O)[C@H](CCCN=C(N)N)NC(=O)[C@H](CCCCN)NC(C)=O)C(=O)O` (Ac-KRPPGFS[d2Nal]I-OH), the Kb at B2 bradykinin receptor is 1000 nM; at B1 bradykinin receptor, 63.1 nM.

Turning to `NCCCC[C@H](NC(=O)[C@@H](N)CCCCN)C(=O)N[C@@H](CCCN=C(N)N)C(=O)N1CCC[C@H]1C(=O)N1C[C@H](O)C[C@H]1C(=O)NCC(=O)N[C@H](C(=O)N[C@@H](CO)C(=O)N[C@@H](C(=O)N1[C@H](C(=O)O)C[C@@H]2CCCC[C@@H]21)C1Cc2ccccc2C1)C1Cc2ccccc2C1`, the Kb on B2 bradykinin receptor is 3160 nM; at B1 bradykinin receptor, 7.94 nM.

On to `NC(N)=NCCC[C@@H](N)C(=O)N[C@@H](CCCN=C(N)N)C(=O)NCCCCCCCCCCC(=O)N[C@@H](CO)C(=O)N1Cc2ccccc2C[C@@H]1C(=O)N1[C@H](C(=O)O)C[C@@H]2CCCC[C@@H]21`, for which the pA2 result in experiment [1] is “inactive”. Further, at B1 bradykinin receptor, the Kb was 79.4 nM.

Regarding `NC(N)=NCCC[C@@H](N)C(=O)N[C@@H](CCCN=C(N)N)C(=O)NCCCCCCCCCCC(=O)N[C@@H](CO)C(=O)N[C@@H](C(=O)N1[C@@H](C(=O)O)C[C@H]2CCCC[C@H]21)C1Cc2ccccc2C1`, the pA2 was found to be 6 at B2 bradykinin receptor and 6.3 on B1 bradykinin receptor.

`NC(N)=NCCC[C@@H](N)C(=O)N[C@@H](CCCN=C(N)N)C(=O)NCCCC(=O)NC1(C(=O)NCCCC(=O)N[C@@H](CO)C(=O)N2Cc3ccccc3C[C@@H]2C(=O)N2[C@H](C(=O)O)C[C@@H]3CCCC[C@@H]32)CCCCCC1`: the Kb is above 10000 nM at B2 bradykinin receptor and 2000 nM at B1 bradykinin receptor.

Regarding `NC(N)=NCCC[C@@H](N)C(=O)N[C@@H](CCCN=C(N)N)C(=O)NCCCCCCCC(=O)N[C@@H](CO)C(=O)N1Cc2ccccc2C[C@@H]1C(=O)N1[C@H](C(=O)O)C[C@@H]2CCCC[C@@H]21`, the pA2 entry in experiment [1] is “inactive”. In addition, the Kb on B1 bradykinin receptor is 3980 nM.

In the case of `NCCCC[C@H](NC(=O)[C@@H](N)CCCCN)C(=O)N[C@@H](CCCN=C(N)N)C(=O)NCCCCCCCCCCC(=O)N[C@@H](CO)C(=O)N1Cc2ccccc2C[C@@H]1C(=O)N1[C@H](C(=O)O)C[C@@H]2CCCC[C@@H]21`, in experiment [1], the pA2 result is “inactive”. At B1 bradykinin receptor, the Kb is 794 nM.

Turning to `NC(N)=NCCC[C@@H](N)C(=O)N[C@@H](CCCN=C(N)N)C(=O)NCCCCCCCCCCCC(=O)N[C@@H](CO)C(=O)N1Cc2ccccc2C[C@@H]1C(=O)N1[C@H](C(=O)O)C[C@@H]2CCCC[C@@H]21`, the Kb is 3980 nM at B2 bradykinin receptor and 100 nM at B1 bradykinin receptor.

In the case of `NC(N)=NCCC[C@@H](N)C(=O)N[C@@H](CCCN=C(N)N)C(=O)NCCCCCC(=O)N[C@@H](CO)C(=O)N1Cc2ccccc2C[C@@H]1C(=O)N1[C@H](C(=O)O)C[C@@H]2CCCC[C@@H]21`, in experiment [1], the pA2 result is “inactive”. The Kb on B1 bradykinin receptor is 2000 nM.

On to `NC(N)=NCCC[C@@H](N)C(=O)N[C@@H](CCCN=C(N)N)C(=O)NCCC(=O)NC1(C(=O)NCCC(=O)N[C@@H](CO)C(=O)N2Cc3ccccc3C[C@@H]2C(=O)N2[C@H](C(=O)O)C[C@@H]3CCCC[C@@H]32)CCCCCC1`, for which the pA2 result in experiment [1] was “inactive”. Further, the Kb at B1 bradykinin receptor was 2510 nM.

`NC(N)=NCCC[C@@H](N)C(=O)N[C@@H](CCCN=C(N)N)C(=O)NC1(C(=O)N[C@@H](CO)C(=O)N2Cc3ccccc3C[C@@H]2C(=O)N2[C@H](C(=O)O)C[C@@H]3CCCC[C@@H]32)CCCCC1`: in experiment [1], the pA2 entry is “inactive”. For the same molecule, the Kb on B1 bradykinin receptor is 10000 nM.

Take `NCCCC[C@H](NC(=O)[C@@H](N)CCCCN)C(=O)N[C@@H](CCCN=C(N)N)C(=O)NCCCCCCCCCCC(=O)N[C@@H](CO)C(=O)N[C@@H](C(=O)N1[C@@H](C(=O)O)C[C@@H]2CCCC[C@@H]21)C1Cc2ccccc2C1`: the values for the pA2 at B2 bradykinin receptor and on B1 bradykinin receptor were 5.5 and 6.3, respectively.

`NC(N)=NCCC[C@@H](N)C(=O)N[C@@H](CCCN=C(N)N)C(=O)NCCCCCCCCCCC(=O)N[C@@H](CO)C(=O)N[C@@H](C(=O)N1[C@H](C(=O)N[C@@H](CCCN=C(N)N)C(=O)O)C[C@@H]2CCCC[C@@H]21)C1Cc2ccccc2C1`: the Kb at B2 bradykinin receptor is 794 nM; on B1 bradykinin receptor, 10000 nM.

In the case of `N=C(N)NCCC[C@@H](N)C(=O)N[C@@H](CCCNC(=N)N)C(=O)N1CCC[C@H]1C(=O)N1C[C@H](O)C[C@H]1C(=O)NCC(=O)N[C@@H](Cc1cccs1)C(=O)N[C@@H](CO)C(=O)N1Cc2ccccc2C[C@@H]1C(=O)N1[C@H](C(=O)O)C[C@@H]2CCCC[C@@H]21` (H-[dR]RP[Hyp]G[2Thi]S[dTic][Oic]-OH), the Kb at B2 bradykinin receptor was 2000 nM; on B1 bradykinin receptor, 158 nM.

Turning to `NC(N)=NCCC[C@@H](N)C(=O)N[C@@H](CCCN=C(N)N)C(=O)NC1(C(=O)N[C@@H](CO)C(=O)N2Cc3ccccc3C[C@@H]2C(=O)N2[C@H](C(=O)O)C[C@@H]3CCCC[C@@H]32)CCCCCCCC1`, the pA2 result in experiment [1] was “inactive”. The Kb at B1 bradykinin receptor is 6310 nM.

Consider `NCCCCC(N)C(=O)N[C@@H](CCCN=C(N)N)C(=O)NCCCCCCCCCCC(=O)N[C@@H](CO)C(=O)N1Cc2ccccc2C[C@@H]1C(=O)N1[C@H](C(=O)O)C[C@@H]2CCCC[C@@H]21` (stereo in doubt), for which the pA2 result in experiment [1] was “inactive”. In addition, the Kb on B1 bradykinin receptor was 1000 nM.

As for `NC(N)=NCCC[C@@H](N)C(=O)N[C@@H](CCCN=C(N)N)C(=O)NC1(C(=O)N[C@@H](CO)C(=O)N2Cc3ccccc3C[C@@H]2C(=O)N2[C@H](C(=O)O)C[C@@H]3CCCC[C@@H]32)CCCCCCC1`, the Kb on B2 bradykinin receptor was above 10000 nM; at B1 bradykinin receptor, 3160 nM.

For `CC(=O)N[C@@H](CCCCN)C(=O)N[C@@H](CCCN=C(N)N)C(=O)NCCCCCCCCCCC(=O)N[C@@H](CO)C(=O)N1Cc2ccccc2C[C@@H]1C(=O)N1[C@H](C(=O)O)C[C@@H]2CCCC[C@@H]21`, in experiment [1], the pA2 result was “inactive”. Also, the Kb on B1 bradykinin receptor was 251 nM.

Regarding `CC[C@H](C)[C@H](NC(=O)[C@@H](Cc1ccc2ccccc2c1)NC(=O)[C@H](CO)NC(=O)CCCCCCCCCCNC(=O)[C@H](CCCN=C(N)N)NC(=O)[C@H](CCCCN)NC(C)=O)C(=O)O`, the Kb on B2 bradykinin receptor was 1260 nM; at B1 bradykinin receptor, 100 nM.

`NC(N)=NCCC[C@@H](N)C(=O)N[C@@H](CCCN=C(N)N)C(=O)NC1(C(=O)N[C@@H](CO)C(=O)N2Cc3ccccc3C[C@@H]2C(=O)N2[C@H](C(=O)O)C[C@@H]3CCCC[C@@H]32)CCCCCC1`: in experiment [1], the pA2 entry was “inactive”. The Kb on B1 bradykinin receptor was 1260 nM.

The values above are taken from ChEMBL document CHEMBL1132566, “A new class of pseudopeptide antagonists of the kinin B1 receptor containing alkyl spacers” (J Med Chem, 1999).
